PubChem BioAssay
Active and inactive are the calls of the source.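 Rule for the calls, unless noted: active = NADPH fluorescence slope more negative than the mean of all samples by about 3 SD, 99.7% confidence; inactive = the rest.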

Key:
[1] = inhibitors of TNFa-induced NFkB p65 translocation, primary screen, imaging, HUVEC, MLSMR starter and 10KST1 sets (AID 438;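 active = inhibition above 20% together with a positive visual image hit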;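 note: compound added about 3h40 before a 20 min TNFalpha stimulation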;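 for inhibition: signal is the nuclear over cytoplasmic p65 intensity ratio per well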); details: HUVEC TNFa-induced p65 nuclear translocation; cell count: measured here: nuclei count (cytotoxicity indicator), at 2.08 µM; inhibition: at 2 µM, stronger effect = higher value, 0% TNFa-plus-vehicle, 100% no-TNFa wells
[2] = inhibitors of E-selectin induction by TNFa, primary screen, imaging, HUVEC, immunofluorescence, MLSMR starter and 10KST1 sets (AID 487;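 active = visually confirmed hit in the image check and inhibition above 20%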;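 for inhibition: signal is fraction of cell area covered by stained E-selectin grains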;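 for nuclei count: 100% = median nuclei count of all wells on the same plate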); details: HUVEC TNFalpha-induced E-selectin immunofluorescence imaging, at 2 µM; inhibition: stronger effect = higher value; nuclei count: measured here: cell number, toxicity
[3] = DUSP6 inhibitors restoring Erk phosphorylation by chemical complementation, primary imaging in DUSP6-transfected HeLa (AID 609;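 active = compounds giving at least 50% inhibition in the cell-based MKP-3 phosphatase rescue imaging test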;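 for inhibition: phospho-Erk level distribution per well compared with pooled transfected vehicle control wells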); details: HeLa MKP-3 transfected, phospho-Erk imaging KS statistic, at 10 µM, cells stimulated with TPA for 15 min
[4] = target: Dual specificity protein phosphatase 6 (Homo sapiens) (UniProt Q16828); test: as above; details: HeLa MKP-3 transfected, phospho-Erk imaging KS statistic; at 10 µM; stronger effect = higher value; cells stimulated with TPA for 15 min
[5] = target: Voltage-gated potassium channel subunit beta-2 (Rattus norvegicus) (UniProt P62483); test: KvBeta enzyme negative modulators, primary screen, biochemical, NADPH fluorescence (AID 622;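 active = fluorescence slope higher than the sample average by over 3 SD, cut at about -0.22 in these data, passing the limit was not always enough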;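 note: slope of raw intensity against log time taken from 70 to 1610 s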); details: recombinant KvBeta, 4-cyanobenzaldehyde reduction, at 10 µM, stronger effect = higher value
[6] = target: Voltage-gated potassium channel subunit beta-2 (Rattus norvegicus) (UniProt P62483); test: KvBeta positive modulators, primary screen, biochemical, NADPH fluorescence (AID 623); details: Recombinant KvBeta, NADPH fluorescence decrease slope, 10 min; at 10 µM; stronger effect = lower value;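 note: fluorescence intensity change per second fitted from 20 to 320 s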
[7] = target: Alpha-2C adrenergic receptor (Homo sapiens) (UniProt P18825); test: modulators of alpha2C/GIRK thallium flux, primary screen, cell-based, HEK293 alpha2C/GIRK1/2 (AID 624;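 active = fluorescence slope after compound addition differing from the mean of all screened samples at 99.7% confidence, in either direction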;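 note: slope of fluorescence ratio to pre-addition baseline per second over 15 to 24 s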); details: thallium flux BTC fluorescence, at 10 µM, actives lie on both sides
[8] = inhibitors of larval lipid processing in zebrafish, primary screen, whole organism, PED6 fluorescence, gall bladder and intestine (AID 686;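 active = a full or partial loss of lipid-probe fluorescence in the fish gall bladder, intestine or both, judged by eye; inactive = no fluorescence loss, or compound toxic to the fish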;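 note: larvae 5 to 7 days old with five fish per well; signal comes from phospholipase A2 cleavage of quenched PED6 carried via bile; overnight exposure to compound and PED6 before scoring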); details: Zebrafish larvae PED6 lipid processing, fluorescence scoring; screened at 20 µM (by protocol)
Outline: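 Test system – live zebrafish larvae aged 5-7 days, whole organism · Buffer or medium – E3 fish medium · Reagent – quenched phospholipase substrate PED6, 100 nM final, ingested by larvae · Doses – 20 µM single dose · Incubation – overnight compound and PED6 incubation · Technique – visual fluorescence microscopy scoring of gall bladder, gut · Read-out basis – visual per-well fluorescence inhibition score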

[9] = inhibitors of Chlamydomonas gravitaxis, primary screen, whole organism, Chlamydomonas reinhardtii, WT vs cilia-less mutant, absorbance, 96-well (AID 463189;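 active = inhibition at or above 50% relative to wild type and mutant plate controls; inactive = inhibition below 50%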;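 note: 0% = wild type cc124 cells in DMSO and 100% = ciliumless bld1 mutant cells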); details: OD600 absorbance, 2 days, at 10 µM, stronger effect = higher value
[10] = measured here: cell density z-score
[11] = measured here: nuclear c-Myc green intensity z-score
[12] = measured here: nuclear pErk red intensity z-score, stronger effect = higher value

Dual specificity protein phosphatase 6 (Homo sapiens), sequence (Q16828 whole entry, looked up): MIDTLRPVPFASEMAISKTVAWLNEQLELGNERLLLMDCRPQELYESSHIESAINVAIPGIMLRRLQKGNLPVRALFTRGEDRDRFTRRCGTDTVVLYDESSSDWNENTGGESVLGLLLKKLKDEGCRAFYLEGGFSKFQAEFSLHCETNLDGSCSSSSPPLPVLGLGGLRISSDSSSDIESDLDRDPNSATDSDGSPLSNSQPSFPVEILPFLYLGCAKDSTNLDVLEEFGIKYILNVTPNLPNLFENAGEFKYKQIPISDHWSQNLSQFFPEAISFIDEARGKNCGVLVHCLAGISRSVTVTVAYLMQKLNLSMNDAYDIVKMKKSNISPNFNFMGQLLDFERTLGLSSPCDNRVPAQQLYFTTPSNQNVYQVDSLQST
Alpha-2C adrenergic receptor (Homo sapiens), sequence (P18825 whole entry, looked up): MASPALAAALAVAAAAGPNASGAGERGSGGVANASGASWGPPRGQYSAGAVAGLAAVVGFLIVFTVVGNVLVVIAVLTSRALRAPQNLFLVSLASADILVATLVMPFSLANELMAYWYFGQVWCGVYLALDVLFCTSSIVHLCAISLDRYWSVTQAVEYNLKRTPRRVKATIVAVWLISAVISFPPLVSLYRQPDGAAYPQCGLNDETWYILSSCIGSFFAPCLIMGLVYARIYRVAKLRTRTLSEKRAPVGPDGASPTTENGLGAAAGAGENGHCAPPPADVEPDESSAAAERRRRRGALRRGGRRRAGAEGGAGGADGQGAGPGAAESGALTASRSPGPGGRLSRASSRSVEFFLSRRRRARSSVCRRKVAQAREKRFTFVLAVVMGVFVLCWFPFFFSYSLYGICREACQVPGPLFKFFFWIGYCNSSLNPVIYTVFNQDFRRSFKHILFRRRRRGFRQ
Voltage-gated potassium channel subunit beta-2 (Rattus norvegicus), sequence (P62483 whole entry, looked up): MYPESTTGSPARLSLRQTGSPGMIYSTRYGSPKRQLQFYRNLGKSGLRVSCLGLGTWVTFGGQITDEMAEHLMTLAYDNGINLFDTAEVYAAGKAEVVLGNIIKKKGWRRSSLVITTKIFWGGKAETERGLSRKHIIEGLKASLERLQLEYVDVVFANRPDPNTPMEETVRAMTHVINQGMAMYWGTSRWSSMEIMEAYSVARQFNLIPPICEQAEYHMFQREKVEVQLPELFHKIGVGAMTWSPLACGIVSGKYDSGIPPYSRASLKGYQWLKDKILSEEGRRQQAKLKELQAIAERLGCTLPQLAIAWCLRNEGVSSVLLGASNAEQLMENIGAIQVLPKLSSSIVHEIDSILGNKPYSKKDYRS

Row | Compound | cell count [1] | inhibition [1] | inhibition [2] | nuclei count [2] [%] | z-score [3, 10] | z-score [3, 11] | z-score [3, 12] | inhibition [4] | fluorescence slope [5] | NADPH fluorescence slope [6] | slope [7] | outcome [8] | inhibition [9]
1 | CCOC(=O)CSc1nc2ccccc2c(=O)n1C | 636 | -9.5% (inactive) | -24.4% (inactive) | 170 | -0.479 | 1.67 | 1.83 | -5.89% (inactive) | -0.523 (inactive) | -3.8e-05 (inactive) | 0.00573 (inactive) | inactive | -11.1% (inactive)
2 | CN(C)c1oc(-c2cccs2)nc1C#N | 443 | -7.1% (inactive) | -173% (inactive) | 157 | 1.44 | 1.03 | -0.732 | 6.04% (inactive) | -0.052 (inactive) | -1.6e-06 (inactive) | 0.00583 (inactive) | inactive | 4.07% (inactive)
3 | O=C(Nn1cnnc1)C(c1ccccc1)c1ccccc1 | 338 | -3.7% (inactive) | -164% (inactive) | 159 | 1.4 | 0.734 | 1.08 | 1.75% (inactive) | -0.417 (inactive) | -7.3e-05 (inactive) | 0.00619 (inactive) | inactive | 17.9% (inactive)
4 | N#Cc1c(-c2ccccc2Cl)cc(C2CC2)nc1N | 577 | -16.2% (inactive) | -31.3% (inactive) | 172 | 0.235 | -0.47 | 0.466 | -2.47% (inactive) | -0.415 (inactive) | -2.4e-05 (inactive) | 0.00637 (inactive) | inactive | -9.3% (inactive)
5 | N#Cc1c(N)sc(=S)c2c1CCCCC2 | 560 | -3.2% (inactive) | -130% (inactive) | 180 | -0.472 | -0.421 | 0.0305 | -0.608% (inactive) | -0.339 (inactive) | 2.8e-06 (inactive) | 0.00229 (inactive) | inactive | 6.84% (inactive)
6 | Cc1nnc2c(NC(C)C)nc3ccccc3n12 | 381 | -8.4% (inactive) | -63% (inactive) | 137 | 0.584 | -0.494 | -1.32 | 22.7% (inactive) | -0.382 (inactive) | -5.9e-05 (inactive) | 0.0077 (inactive) | inactive | 29.1% (inactive)
7 | CCCCNC(=O)C(C#N)c1nc2ccccc2nc1N1CCN(c2ccccc2F)CC1 (stereo unspecified) | 406 | 7.2% (inactive) | -12% (inactive) | 105 | -0.801 | -1.22 | 0.341 | -1.12% (inactive) | -0.475 (inactive) | -3.8e-05 (inactive) | 0.00688 (inactive) | inactive | 6.61% (inactive)
8 | Cc1cc(Cl)ccc1OCC(=O)OC(C)C(=O)N(C)C (stereo unspecified) | 356 | -24% (inactive) | -194% (inactive) | 168 | 1.09 | 0.169 | -0.845 | 5.26% (inactive) | -0.439 (inactive) | -0.000171 (inactive) | 0.00631 (inactive) | inactive | 7.97% (inactive)
9 | CCN(CC)CCN1C(=O)C(=O)/C(=C(/O)c2ccc(Cl)cc2)C1c1ccncc1 (stereo unspecified) | 358 | 3.7% (inactive) | -38.6% (inactive) | 64.8 | -0.384 | 0.846 | -1.58 | 26.6% (inactive) | -0.357 (inactive) | -2e-05 (inactive) | 0.00633 (inactive) | inactive | 21.1% (inactive)
10 | [N-]=[N+]=CC(=O)c1ccnc(C(=O)C=[N+]=[N-])c1 | 544 | -10.2% (inactive) | -164% (inactive) | 136 | 1.23 | -1.66 | -0.478 | 21.8% (inactive) | -0.54 (inactive) | -6.3e-05 (inactive) | 0.00557 (inactive) | inactive | 3.22% (inactive)
11 | COC(=O)COn1c(SCC(=O)OC)nc2ccccc2c1=O | 300 | -3.5% (inactive) | -6.8% (inactive) | 89.2 | -1.82 | 0.261 | 0.27 | -8.59% (inactive) | -0.442 (inactive) | -0.000116 (inactive) | 0.00782 (inactive) | inactive | -12.1% (inactive)
12 | COc1ccc(OC)c(NC(=O)CSc2nnc(-c3ccco3)n2-c2ccc(C(=O)O)cc2)c1 | 494 | -27.8% (inactive) | -97.7% (inactive) | 158 | 0.414 | -0.401 | -0.476 | 11.9% (inactive) | -0.505 (inactive) | -3.4e-05 (inactive) | 0.00721 (inactive) | inactive | 2.3% (inactive)
13 | CC(=O)N/C(=N/c1nc(C)cc(C)n1)Nc1ccc(NC(C)=O)cc1 | 647 | 3.8% (inactive) | -35% (inactive) | 154 | 1.7 | -1.09 | -1.09 | -1.12% (inactive) | -0.509 (inactive) | -6.6e-05 (inactive) | 0.00481 (inactive) | inactive | 1.67% (inactive)
14 | Clc1ccc(-c2nn3c(-c4cccc(Cl)c4)nnc3s2)cc1 | 603 | -0.1% (inactive) | -90.1% (inactive) | 150 | -0.779 | 0.764 | -0.704 | -2.47% (inactive) | -0.42 (inactive) | -9.2e-05 (inactive) | 0.00631 (inactive) | inactive | 33% (inactive)
15 | O=C(NCc1ccco1)c1ccc(=O)oc1 | 352 | -6% (inactive) | -89.9% (inactive) | 167 | 0.958 | 0.118 | -1.31 | 23.4% (inactive) | -0.471 (inactive) | -0.000178 (inactive) | 0.00508 (inactive) | inactive | 2.62% (inactive)
16 | CC(C)(C)c1ccc(C(=O)C=[N+]=[N-])cc1 | 519 | -4.7% (inactive) | -112% (inactive) | 60.8 | -1.12 | -0.668 | -0.2 | 3.97% (inactive) | -0.524 (inactive) | -6.4e-05 (inactive) | 0.00701 (inactive) | inactive | 2.22% (inactive)
17 | Cn1c(=O)c2c(nc(N3CCN(Cc4ccccc4)CC3)n2CC(=O)c2ccccc2)n(C)c1=O | 669 | 0.5% (inactive) | -198% (inactive) | 155 | 0.319 | -0.211 | 0.974 | 7.73% (inactive) | -0.533 (inactive) | -0.000101 (inactive) | 0.00454 (inactive) | inactive | -14.6% (inactive)
18 | CSC1=C(C#N)C(c2ccc(C)s2)CC(=O)N1 (stereo unspecified) | 411 | -0.1% (inactive) | 13.9% (inactive) | 63.5 | 0.0106 | 2.55 | -0.606 | 13.2% (inactive) | -0.511 (inactive) | -5e-05 (inactive) | 0.00472 (inactive) | inactive | 24% (inactive)
19 | CN1CCN(CCCCC(=O)c2ccccc2)CC1 | 600 | -9.1% (inactive) | 14.9% (inactive) | 183 | 0.5 | -1.07 | -0.798 | -6.06% (inactive) | -0.397 (inactive) | 1.3e-06 (inactive) | 0.00562 (inactive) | inactive | 68.4% (active)
20 | Cc1cc(=O)n2[nH]cnc2n1 | 517 | -4.6% (inactive) | -138% (inactive) | 125 | 1.56 | -0.453 | -0.845 | 5.57% (inactive) | -0.502 (inactive) | -0.000147 (inactive) | 0.00471 (inactive) | inactive | -0.839% (inactive)
21 | COc1cccc(C2=CC(c3ccccc3)n3nnnc3N2)c1 (stereo unspecified) | 586 | 22.3% (inactive) | -12.1% (inactive) | 120 | 0.0896 | 0.142 | -0.691 | -7.01% (inactive) | -0.275 (inactive) | 1.9e-05 (inactive) | 0.00526 (inactive) | inactive | 22.4% (inactive)
22 | CC(=NC1CCCC1)c1c(C)[nH]n(-c2nc3ccccc3s2)c1=O | 573 | 3.4% (inactive) | 54.6% (inactive) | 142 | 0.859 | 0.776 | -1.4 | -1.12% (inactive) | -0.469 (inactive) | -0.000261 (inactive) | 0.00463 (inactive) | inactive | 6.63% (inactive)
23 | CC(C)c1cc(NCCCN2CCOCC2)n2c(nc3ccccc32)c1C#N | 548 | -21.3% (inactive) | -6.2% (inactive) | 155 | 1.24 | -0.267 | -1.5 | 6.51% (inactive) | -0.342 (inactive) | -1.7e-06 (inactive) | 0.00382 (inactive) | inactive | 5.12% (inactive)
24 | CCOC(=O)c1c(SC)nc(SC)c2c1CCC2 | 648 | -8.1% (inactive) | -63.6% (inactive) | 182 | 0.267 | 0.0457 | 1.4 | -5.62% (inactive) | -0.394 (inactive) | -4.6e-05 (inactive) | 0.00956 (inactive) | inactive | -10% (inactive)
25 | Cn1c(SCC(=O)NCc2ccccc2)nc2ccccc21 | 325 | 1.6% (inactive) | -60.9% (inactive) | 79.7 | 0.441 | 2.21 | -0.441 | 3.66% (inactive) | -0.364 (inactive) | -2.1e-05 (inactive) | 0.00569 (inactive) | inactive; toxic | 26.1% (inactive)
26 | Cc1ccc(S(=O)(=O)/C(C#N)=C/c2c(N3CCN(C)CC3)nc3c(C)cccn3c2=O)cc1 | 485 | 3.3% (inactive) | 20% (inactive) | 160 | -0.459 | 0.434 | 1.14 | 20.3% (inactive) | -0.382 (inactive) | -4.1e-05 (inactive) | 0.00164 (active) | inactive | -7.2% (inactive)
27 | Cc1ccnc(N2CCN(c3cc(C)c(C#N)c4nc5ccccc5n34)CC2)c1 | 572 | 7.2% (inactive) | -151% (inactive) | 125 | 0.222 | 0.0486 | -0.157 | 13.9% (inactive) | -0.408 (inactive) | -8.8e-06 (inactive) | 0.00554 (inactive) | inactive | -4.75% (inactive)
